1 compound from ChEMBL document CHEMBL3525903 (Drug Metab Dispos, 2013) can be followed below.

pIC50: −log10 of the molar value. A value given as a limit tells only on which side of the number the result lay.

The target of one data set is T1, OCTN1 (SLC22A4) (Homo sapiens, UniProt Q9H015).
T1 sequence (Q9H015 whole entry): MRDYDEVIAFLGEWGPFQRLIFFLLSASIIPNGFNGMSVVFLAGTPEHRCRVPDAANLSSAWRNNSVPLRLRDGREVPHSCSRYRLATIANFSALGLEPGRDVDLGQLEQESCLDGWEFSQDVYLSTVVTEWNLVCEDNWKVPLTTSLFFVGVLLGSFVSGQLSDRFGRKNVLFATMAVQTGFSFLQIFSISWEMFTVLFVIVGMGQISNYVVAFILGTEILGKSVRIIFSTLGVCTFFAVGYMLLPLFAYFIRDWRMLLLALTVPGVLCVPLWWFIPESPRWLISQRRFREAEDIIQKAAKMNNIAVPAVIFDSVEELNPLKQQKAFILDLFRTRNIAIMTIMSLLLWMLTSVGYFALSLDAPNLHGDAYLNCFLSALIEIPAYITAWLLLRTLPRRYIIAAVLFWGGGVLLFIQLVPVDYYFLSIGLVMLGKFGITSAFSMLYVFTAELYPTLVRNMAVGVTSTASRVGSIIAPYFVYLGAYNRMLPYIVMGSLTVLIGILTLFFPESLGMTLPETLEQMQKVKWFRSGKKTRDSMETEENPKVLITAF
Kind of data set: Inhibition of OCTN1 (unknown origin) expressed in HEK293 cells assessed as reduction of [3H]ergothioneine substrate uptake at 100 uM by liquid scintillation counting. In kind it is cell-based. To be noted: HEK293 cells expressing OCTN1, probe [3H]ergothioneine. The method in brief: (§1)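 HEK293 cells transiently transfected with OAT, OATP or OCT plasmid (FuGENE6; 24 h, then 24 h more with sodium butyrate), or stable OCTN1/OCTN2 lines; vector-transfected cells as control. Washed, preincubated 15–60 min at 37 °C in modified Krebs-Henseleit/25 mM HEPES buffer. Uptake of radiolabelled substrate, 100 µM inhibitor. Cells lysed in NaOH and counted by scintillation; counts normalised to medium radioactivity and Lowry protein; vector uptake subtracted.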

In data set [1] the test system is P-glycoprotein. Kind of data set: Permeability assessed as human P-glycoprotein-mediated transport across basolateral to apical side expressed in pig LLC-PK1 cells at 2 uM by liquid scintillation counting. It is filed as ADME, cell-based.
Data set [2] relates to P-glycoprotein. Put plainly: Permeability assessed as human P-glycoprotein-mediated transport of apical to basolateral side in pig LLC-PK1 cells by measuring nontransporter-related passive membrane permeability by Transwell experiment/liquid scintillation counting. In kind it is ADME, cell-based. The note with it: read-out: permeability.
Data set [3] in a line: Permeability assessed as human P-glycoprotein-mediated transport across basolateral to apical side expressed in pig LLC-PK1 cells by measuring membrane permeability time by Transwell experiment/liquid scintillation counting. It is filed as ADME, cell-based.
The target in data set [4] is T2, Organic anion transporter 3 (Homo sapiens, UniProt Q8TCC7).
T2 sequence (Q8TCC7 whole entry): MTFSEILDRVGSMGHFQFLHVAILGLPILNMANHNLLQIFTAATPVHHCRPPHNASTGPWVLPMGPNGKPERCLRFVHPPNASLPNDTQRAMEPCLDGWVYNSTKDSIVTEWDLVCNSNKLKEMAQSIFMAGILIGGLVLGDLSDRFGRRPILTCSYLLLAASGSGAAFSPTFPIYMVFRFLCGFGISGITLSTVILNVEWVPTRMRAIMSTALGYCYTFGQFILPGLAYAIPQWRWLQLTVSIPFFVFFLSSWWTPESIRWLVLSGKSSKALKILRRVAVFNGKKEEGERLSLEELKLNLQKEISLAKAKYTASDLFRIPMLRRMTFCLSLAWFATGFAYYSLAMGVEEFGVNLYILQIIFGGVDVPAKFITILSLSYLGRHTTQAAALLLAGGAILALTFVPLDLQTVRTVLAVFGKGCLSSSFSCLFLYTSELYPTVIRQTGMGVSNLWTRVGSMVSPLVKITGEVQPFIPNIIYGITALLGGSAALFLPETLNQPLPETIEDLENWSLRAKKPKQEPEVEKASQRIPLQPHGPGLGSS
Kind of data set: Inhibition of OAT3 (unknown origin) expressed in HEK293 cells assessed as reduction of [3H]E-sul substrate uptake by liquid scintillation counting. It is filed as ADME, cell-based.

Data set [5] addresses T3, Solute carrier organic anion transporter family member 1B1 (Homo sapiens, UniProt Q9Y6L6).
T3 sequence (Q9Y6L6 whole entry): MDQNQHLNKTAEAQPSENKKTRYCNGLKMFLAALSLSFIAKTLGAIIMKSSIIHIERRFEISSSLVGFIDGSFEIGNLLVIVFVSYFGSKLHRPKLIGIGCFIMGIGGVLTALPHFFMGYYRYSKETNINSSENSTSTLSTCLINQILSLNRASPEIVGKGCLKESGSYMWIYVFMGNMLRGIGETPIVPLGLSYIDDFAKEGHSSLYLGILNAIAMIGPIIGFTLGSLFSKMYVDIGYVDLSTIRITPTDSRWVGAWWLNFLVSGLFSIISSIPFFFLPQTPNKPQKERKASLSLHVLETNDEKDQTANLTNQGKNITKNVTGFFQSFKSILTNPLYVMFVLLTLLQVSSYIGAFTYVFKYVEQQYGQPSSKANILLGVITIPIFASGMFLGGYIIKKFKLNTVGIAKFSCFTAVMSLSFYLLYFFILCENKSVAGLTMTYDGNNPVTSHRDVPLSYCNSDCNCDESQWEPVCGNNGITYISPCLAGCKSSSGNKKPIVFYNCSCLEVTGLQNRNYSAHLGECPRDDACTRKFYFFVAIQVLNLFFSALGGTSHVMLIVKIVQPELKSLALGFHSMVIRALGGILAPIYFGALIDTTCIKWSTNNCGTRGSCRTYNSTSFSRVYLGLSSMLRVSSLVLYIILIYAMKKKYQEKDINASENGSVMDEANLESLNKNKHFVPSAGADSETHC
Put plainly: Inhibition of OATP1B1 (unknown origin) expressed in HEK293 cells assessed as reduction of [3H]E217betaG substrate uptake by liquid scintillation counting. In kind it is ADME, cell-based.

In data set [6] the target is T2, Organic anion transporter 3. Put plainly: Inhibition of OAT3 (unknown origin) expressed in HEK293 cells assessed as reduction of [3H]E-sul substrate uptake at 100 uM by liquid scintillation counting. In kind it is ADME, cell-based. To be noted: hek293, 100 µM. In short, it runs like this: as §1

Usually inhibition stands for the percentage by which the read-out fell short of the control. One may read the Papp B→A as how fast a substance crosses the layer from the basolateral side. The pIC50 is −log10 of the IC50, conventionally taken in molar units. With `CC#CCn1c(N2CCC[C@@H](N)C2)nc2c1c(=O)n(Cc1nc(C)c3ccccc3n1)c(=O)n2C` [LINAGLIPTIN], the inhibition at 100 µM on OCTN1 (SLC22A4) was 19.4%. Besides, the Papp B→A at 2 µM in the data set on P-glycoprotein [1] was found to be 39.4 ×10⁻⁶ cm/s. The Papp A→B in the data set with P-glycoprotein [2] worked out at 27.3 ×10⁻⁶ cm/s. Besides, in data set [3], the Time was 2.71 h. Moreover, the pIC50 in data set [4] and in data set [5] was less than 4.00 in each case. Also, the “inhibition (INH)” value in data set [6] was 0%.
